Consider one molecule from ChEMBL document CHEMBL4304827, “Design, synthesis and evaluation of structurally diverse chrysin-chromene-spirooxindole hybrids as anticancer agents” (Bioorg Med Chem, 2019).

Activity calls are given as the source filed them. No cut-off for these calls is given here. Where only a bound is given, the exact number is not on record here.

Assay [1] deals with A549. Briefly: Induction of apoptosis in human A549 cells assessed as downregulation of MDM2 protein expression incubated for 24 hrs by Western blot analysis. Format: functional, cell-based. Put shortly:
(§1)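 A549 cells were treated with various concentrations for 24 h and lysed in RIPA buffer with 1 mM PMSF. Protein (20 μg) was resolved on 8-12% SDS-PAGE and transferred to PVDF. Membranes were blocked in 5% milk and probed with primary antibodies overnight at 4 °C, then with anti-rabbit secondary. Bands were quantified by densitometry. Mean ± SD, ≥3 experiments.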

The test system of assay [2] is A549. Put plainly: Induction of apoptosis in human A549 cells assessed as increase in caspase 9 activity at 100 uM incubated for 24 hrs by colorimetry relative to control. Format: functional. In a few lines:
(§2)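 A549 cells were plated at 3 × 10^5/well and cultured 12 h, then treated with various concentrations for 24 h. Cells were lysed on ice for 60 min. Lysate containing 200 μg protein was incubated with caspase-3, -8 or -9 colorimetric substrate at 37 °C for 4 h in the dark, and A405 was read. Activation = (treated − blank)/(control − blank). Mean ± SD, ≥3 experiments.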

The subject of assay [3] is A549. Briefly: Induction of apoptosis in human A549 cells assessed as compromised cell membrane boundaries at 5 to 20 uM incubated for 24 hrs by PI staining based fluorescence microscopy. Format: functional. In a few lines:
(§3)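 A549 cells were plated at 3 × 10^5/well and cultured 12 h, then exposed to various concentrations for 24 h. Morphology was observed by microscopy. AO-EB stain (1 mg/mL each, in PBS) was applied for 10 min at room temperature in the dark. Harvested cells were stained with PI for 15 min at room temperature in the dark, then washed. Both stains were examined by fluorescence microscopy.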

The test system of assay [4] is A549. Put plainly: Induction of apoptosis in human A549 cells assessed as downregulation of Bcl2 protein expression incubated for 24 hrs by Western blot analysis. Format: functional, cell-based. In a few lines: as §1
Assay [5] deals with A549. Put plainly: Induction of apoptosis in human A549 cells assessed as downregulation of Bcl2 protein expression at 10 uM by Western blot analysis. Format: functional, cell-based. Conditions: TDE = time-dependent effect. In a few lines: (§4)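 A549 cells were exposed to 10 μM for different times and lysed in RIPA buffer with 1 mM PMSF. Protein (20 μg) was separated on 8-12% SDS-PAGE and transferred to PVDF. Membranes were blocked in 5% milk and incubated with primary antibodies overnight at 4 °C, then with anti-rabbit secondary. Bands were quantified by densitometry. Mean ± SD, ≥3 experiments.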

The test system of assay [6] is A549. Briefly: Induction of apoptosis in human A549 cells assessed as late apoptotic cells at 50 uM incubated for 24 hrs by annexin V FITC and PI staining based flow cytometry (reference value: 1.32%). Format: functional.
Assay [7] has as its system A549. Briefly: Induction of apoptosis in human A549 cells assessed as early apoptotic cells at 25 uM incubated for 24 hrs by annexin V FITC and PI staining based flow cytometry (reference value: 0.53%). Format: functional.
The subject of assay [8] is A549. Briefly: Induction of apoptosis in human A549 cells assessed as upregulation of Bax protein expression at 10 uM by Western blot analysis. Format: functional, cell-based. To be noted: TDE = time-dependent effect. In a few lines: as §4
Assay [9] deals with A549. Briefly: Induction of apoptosis in human A549 cells incubated for 24 hrs by annexin V FITC and PI staining based flow cytometry. Format: functional, cell-based.
For assay [10], the system named is K562. Put plainly: Antiproliferative activity against human K562 cells assessed as reduction in cell proliferation incubated for 48 hrs by MTT assay. To be noted: K562, 48 h. Format: functional, cell-based. Put shortly:
(§5)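 Log-phase cells were plated at 5 × 10^3/well in RPMI-1640 with 10% FBS and cultured 24 h. Compounds were added at graded concentrations (DMSO <0.1%) for 48 h. MTT (5 mg/mL) was added for about 4 h, formazan was dissolved in DMSO and A490 was read. IC50 was calculated from ≥3 independent experiments and reported as mean ± SD. Chrysin served as positive control.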

Assay [11] concerns A549. Briefly: Antiproliferative activity against human A549 cells assessed as reduction in cell proliferation incubated for 48 hrs by MTT assay. Format: functional, cell-based. Conditions: A549, 48 h. Put shortly: as §5
For assay [12], the system named is A549. Briefly: Inhibition of colony formation in human A549 cells culture in 0.3% RPMI-1640 medium agar assessed as decrease in size and number of colonies formed incubated for 20 days by NBT staining based assay. Format: functional, cell-based. In a few lines:
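A549 cells at 1 × 10^5 cells/mL were treated with various concentrations in 0.3% medium-agar layered over 0.6% medium-agar. Cultures were kept at 37 °C and 5% CO2. Methods give 14 days; the figure legend gives 20 days. Colonies were stained with 1.5 mg/mL NBT and counted as a percentage of control. Mean ± SD, ≥3 experiments.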

In assay [13] the test system is A549. Briefly: Induction of apoptosis in human A549 cells assessed as viable cells at 50 uM incubated for 24 hrs by annexin V FITC and PI staining based flow cytometry (reference value: 95.7%). Format: functional. Conditions: A549, 24 h, read-out: Activity.
Assay [14] concerns A549. Briefly: Induction of apoptosis in human A549 cells assessed as increase in DNA ladder formation incubated for 24 hrs by agarose gel electrophoresis method. Format: functional, cell-based. Put shortly:
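A549 cells were treated with various concentrations for 24 h. Genomic DNA was isolated by lysis, RNase A and proteinase K digestion, then ethanol precipitation. DNA was run on a 2% agarose gel to visualize ladder formation.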

The subject of assay [15] is PC-3. Put plainly: Antiproliferative activity against human PC3 cells assessed as reduction in cell proliferation incubated for 48 hrs by MTT assay. Format: functional, cell-based. Conditions: PC-3, 48 h. Put shortly: as §5
The test system of assay [16] is A549. Briefly: Induction of apoptosis in human A549 cells assessed as increase in caspase 8 activity at 100 uM incubated for 24 hrs by colorimetry relative to control. Format: functional. In a few lines: as §2
Assay [17] relates to A549. Briefly: Induction of apoptosis in human A549 cells assessed as downregulation of 5-Lox protein expression incubated for 24 hrs by Western blot analysis. Format: functional, cell-based. Put shortly:
as §1

In assay [18] the test system is MRC5. Briefly: Cytotoxicity against human MRC5 cells assessed as reduction in cell proliferation incubated for 48 hrs by MTT assay. Format: cell-based. Conditions: MRC5, 48 h. In a few lines:
as §5

Assay [19] relates to A549. Briefly: Induction of apoptosis in human A549 cells assessed as morphological changes by measuring rounded cells with weak adhesion incubated for 24 hrs. Format: functional, cell-based. Put shortly:
as §3

Assay [20] relates to A549. Briefly: Induction of apoptosis in human A549 cells assessed as chromatin shrinkage and apoptotic body formation at higher concentrations incubated for 24 hrs by AO-EB staining based fluorescence microscopy. Format: functional, cell-based. In a few lines: as §3
In assay [21] the test system is NCI-H1299. Briefly: Antiproliferative activity against human H1299 cells assessed as reduction in cell proliferation incubated for 48 hrs by MTT assay. Format: functional, cell-based. Conditions: NCI-H1299, 48 h. In a few lines:
as §5

In assay [22] the test system is A549. Briefly: Induction of apoptosis in human A549 cells assessed as early apoptotic cells at 50 uM incubated for 24 hrs by annexin V FITC and PI staining based flow cytometry (reference value: 0.53%). Format: functional.

For `CN1C(=O)C2(C(C#N)=C(N)Oc3cc4oc(-c5ccccc5)cc(=O)c4c(O)c32)c2cc(Br)ccc21` (configuration not stated), the inhibition entry in assay [1] was “Dose-dependent effect”; in [4] it was “Dose-dependent effect”; in [5] it was “Tde”; in assay [12], “Dose-dependent effect”; in assay [17], “Dose-dependent effect”. For the same molecule, the results for the “fold change (FC)” value in [2] and in [16] were 1.81 and 2.98, respectively. Moreover, the outcome in assay [3] and in assay [20] was Active. In addition, the Activity in assay [6] was 24.8%; in assay [7], 9.8%; in assay [8], “Tde”; in [9] it was “Dose-dependent effect”; in [14], “Dose-dependent effect”; in [19] it was “Dose-dependent effect”. Also, in [22], the Activity came to 9.33%. Besides, the IC50 in assay [10] was 4.1 µM; in assay [11], 3.15 µM; in assay [15], 20.3 µM; in assay [18], greater than 100 µM; in assay [21], 7.61 µM. The viability at 50 µM in [13] came to 59.8%.
